Screening results deposited in PubChem BioAssay by Sanford-Burnham Center for Chemical Genomics.
The list is not random: actives were taken first. Their share in the collection is about 3.1%.
SENP8 block-1: inhibitors of human SENP8 protease; Q96LD8; purified SENP8, Z-RLRGG-aminoluciferin cleavage, luminescence; 330,000 tested, 1.2% active; inhibition, % at 10 µM; in the data active = inhibition above about 50%
Apaf-1 inh: blocks human Apaf-1 apoptosome activity; inhibition, % at 20 µM; reconstituted apoptosome caspase-3 activity, DEVD-Rh110 fluorescence; AID 489030; O14727; 330,000 tested, 0.71% active; active = inhibition of at least 40% at 20 µM;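 note: plate controls were DMSO wells for no effect and DEVD-CHO caspase inhibitor wells for full effect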
Target sequence (O14727 whole entry, looked up): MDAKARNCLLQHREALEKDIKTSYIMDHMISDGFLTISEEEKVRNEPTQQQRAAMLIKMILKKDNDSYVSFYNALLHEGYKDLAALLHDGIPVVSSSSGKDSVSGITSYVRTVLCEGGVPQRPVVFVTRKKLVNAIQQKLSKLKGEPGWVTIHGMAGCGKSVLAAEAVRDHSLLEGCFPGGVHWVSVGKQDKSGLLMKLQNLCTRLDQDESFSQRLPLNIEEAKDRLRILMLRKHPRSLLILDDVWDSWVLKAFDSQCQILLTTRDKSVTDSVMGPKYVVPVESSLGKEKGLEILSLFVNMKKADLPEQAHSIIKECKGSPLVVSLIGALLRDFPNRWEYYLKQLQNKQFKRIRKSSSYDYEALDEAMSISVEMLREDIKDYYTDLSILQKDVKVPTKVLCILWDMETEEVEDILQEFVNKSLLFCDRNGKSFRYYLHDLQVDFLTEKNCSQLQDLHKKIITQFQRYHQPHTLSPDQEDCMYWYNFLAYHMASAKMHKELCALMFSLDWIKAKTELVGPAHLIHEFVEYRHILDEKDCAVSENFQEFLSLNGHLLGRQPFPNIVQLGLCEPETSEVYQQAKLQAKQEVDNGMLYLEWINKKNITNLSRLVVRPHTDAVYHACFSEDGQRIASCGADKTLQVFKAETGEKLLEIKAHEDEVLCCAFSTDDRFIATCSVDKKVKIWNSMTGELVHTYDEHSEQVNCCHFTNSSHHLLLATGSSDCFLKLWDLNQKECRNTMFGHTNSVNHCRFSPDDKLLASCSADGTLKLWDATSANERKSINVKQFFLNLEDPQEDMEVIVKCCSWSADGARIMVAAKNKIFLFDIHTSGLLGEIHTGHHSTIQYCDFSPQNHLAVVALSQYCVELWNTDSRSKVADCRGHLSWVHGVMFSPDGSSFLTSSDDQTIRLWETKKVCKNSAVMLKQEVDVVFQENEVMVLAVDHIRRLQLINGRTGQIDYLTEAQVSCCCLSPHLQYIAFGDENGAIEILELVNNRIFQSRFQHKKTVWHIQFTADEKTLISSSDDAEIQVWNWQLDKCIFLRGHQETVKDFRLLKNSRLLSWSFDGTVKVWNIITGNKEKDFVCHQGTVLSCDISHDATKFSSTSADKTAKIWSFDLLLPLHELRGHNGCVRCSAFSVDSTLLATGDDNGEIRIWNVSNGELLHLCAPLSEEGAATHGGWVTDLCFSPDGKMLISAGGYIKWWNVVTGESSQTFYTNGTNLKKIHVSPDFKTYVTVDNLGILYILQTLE
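Material: reconstituted apoptosome with Apaf-1, cytochrome c, caspase-9, procaspase-3, dATP. Technique: Rh110 fluorescence intensity. Buffer or medium: pH 7.5 Hepes buffer with CHAPS, BSA, DTT. Times: 30 min plus 50 min, RT.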
SENP7 block: SENP7 protease inhibition; Q9BQF6; recombinant SENP7, Z-RLRGG-aminoluciferin luminescence, 40 min; inhibition, % at 5 µM; 330,000 tested, 1.5% active;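 active = inhibition above about 50% at the single test dose, limit read from the data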;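 note: plate controls were DMSO with enzyme for no effect and no enzyme buffer wells for full effect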
UBC13 polyUb: human UBC13 polyubiquitination inhibition. P61088. UBC13 polyubiquitin chain formation, TR-FRET. inhibition, % at 20 µM. 330,000 tested, 0.47% active. AID 485273; in the data active = inhibition above about 45%, passing the limit was not always enough
SENP6 inh: inhibitors of human SENP6 protease; Recombinant SENP6 catalytic domain, aminoluciferin luminescence; inhibition, % at 10 µM; Q9GZR1; 330,000 tested, 1.8% active;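 active = inhibition above about 50% at the single tested dose, limit read from the data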;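 note: plate controls were DMSO wells with enzyme for no effect and DMSO wells lacking enzyme for full effect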
SENP8 block-2: blocks human SENP8 cleavage of Nedd8 substrate. Q96LD8. recombinant SENP8, Nedd8 substrate fluorescence. inhibition, % at 20 µM. 360,000 tested, 0.64% active; in the data active = inhibition mostly above about 40%, no sharp cut-off; inactive = mostly below about 27%
SENP8 conf: confirmation of human SENP8 protease inhibitors. shares compounds with SENP7 block. 6,200 tested, 40% active. Recombinant SENP8, Z-RLRGG-aminoluciferin luminescence, 60 min. inhibition, % at 12.5 µM;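 active = mean inhibition across replicates above about 50%, limit read from the data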
SENP6 confirm: confirmation of human SENP6 protease inhibitors | shares compounds with SENP7 block | recombinant SENP6, Z-RLRGG-aminoluciferin luminescence | inhibition, % at 12.5 µM | 6,200 tested, 58% active | AID 488915
SENP7 conf: human SENP7 inhibition, confirmed | shares compounds with SENP7 block | recombinant SENP7, Z-RLRGG-aminoluciferin luminescence, 40 min | inhibition, % at 12.5 µM | 6,200 tested, 69% active
Casp3 SENP sel: selectivity test for SENP inhibitors: human caspase-3 inhibition; AID 488918; 6,200 tested, 60% active; inhibition, % at 12.5 µM; purified caspase-3, Z-DEVD-aminoluciferin luminescence, 60 min; shares compounds with SENP7 block;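 active = mean inhibition above about 50%, limit read from the data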;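 note: plate controls were enzyme with DMSO for no effect and wells without caspase-3 for full effect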
SENP luc ctr: counter-screen for SENP inhibitors: luminescence interference | Pre-incubated SENP8/Z-RLRGG-aminoluciferin, luciferase luminescence interference | 6,200 tested, 39% active | shares compounds with SENP7 block | inhibition, % at 12.5 µM;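 active = mean inhibition above about 50% when retested at one dose, limit read from the data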;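 note: plate controls were DMSO wells with completed reaction for no effect and substrate without enzyme for full effect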
Apaf-1 inh conf2: Apaf-1 inhibition, single-dose confirmed; shares compounds with Apaf-1 inh; 1,800 tested, 25% active; inhibition, % at 20 µM; reconstituted apoptosome, caspase-3 DEVD-Rh110 fluorescence;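 active = mean inhibition of at least 40% at 20 µM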;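 note: plate controls were DMSO wells for no effect and DEVD-CHO caspase inhibitor control wells for full effect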
Rh110 interf inh: Rh110 signal interference in Apaf-1 inhibitor counter-screen; 1,800 tested, under 10 active; Rh110 fluorescence interference, quenched caspase reaction; shares compounds with Apaf-1 inh; activation (fluorescence interference), % at 20 µM;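 active = signal rise of 40% or more at 20 µM, treated as a fluorescence artifact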
Apaf1 inh interf: counter-screen for Apaf-1 inhibitors: fluorescence interference, dose response; IC50, µM; 460 tested, under 10 active; fluorescence interference counterscreen, Apaf-1 assay format; shares compounds with Apaf-1 inh; call rule not given here
Numbers without * were called inactive; i = inactive; nt = no result shown.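 Rule for the calls, unless noted: active = mean inhibition above about 50% in the one-dose retest (limit read from the data); inactive = the rest.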

SMILES | SENP8 block-1 | Apaf-1 inh | SENP7 block | UBC13 polyUb | SENP6 inh | SENP8 block-2 | SENP8 conf | SENP6 confirm | SENP7 conf | Casp3 SENP sel | SENP luc ctr | Apaf-1 inh conf2 | Rh110 interf inh | others
Nc1c(C(=O)NCCCc2ccccc2)c2nc3ccccc3nc2n1Cc1cccs1 | 46 | 84* | 35 | -3 | 60* | -285 | -18 | 11 | 0 | -5 | -6 | 35 | 10
CC1CCN(C(CC(=O)c2ccccc2)C(=O)c2ccccc2)CC1 (stereo not drawn) | nt | nt | nt | nt | nt | -100 | nt | nt | nt | nt | nt | nt | nt
CC1CN(c2ccc([N+](=O)[O-])c3cccnc23)CC(C)N1 (stereo not drawn) | -3 | 33 | -1 | -44 | 4 | 39 | nt | nt | nt | nt | nt | nt | nt
CC(C)CCn1c(N)c(C(=O)NCc2cccs2)c2nc3ccccc3nc21 | 87* | 89* | 51* | 13 | 80* | -279 | -4 | 4 | 9 | 3 | 2 | 30 | 5
CN(C)c1ccccc1 | nt | nt | nt | nt | nt | 2 | nt | nt | nt | nt | nt | nt | nt
COCCCn1c(N)c(C(=O)OCCOC)c2nc3ccccc3nc21 | 60* | 95* | 57* | -10 | 58* | -472 | 7 | 9 | 1 | -2 | -2 | 16 | 12
O=C(c1ccc2nc(-c3ccco3)c(-c3ccco3)nc2c1)N1CCC2(CC1)OCCO2 | 24 | 56* | 25 | -38 | 82* | -171 | 14 | 18 | 0 | 0 | -3 | 32 | 2
O=S(=O)(c1cc(Cl)cc(Cl)c1)N1Cc2cc(-c3cccc(F)c3)ccc2-n2nncc2C1 | nt | nt | nt | nt | nt | 12 | nt | nt | nt | nt | nt | nt | nt
CC(C)OC(=O)c1c(N)n(CC2CCCO2)c2nc3ccccc3nc12 (stereo not drawn) | 39 | 81* | 39 | 0 | 51* | i | 6 | 3 | 0 | -2 | -1 | 11 | 5
CCC(C)N1C(=O)NC(=O)C2(Cc3c(ccc4ccccc34)N(C)C2)C1=O (stereo not drawn) | 11 | 65* | 16 | -15 | 76* | -28 | -20 | -7 | -6 | -6 | -6 | 30 | 4
COCCCn1c(N)c(C(=O)NCCC(C)C)c2nc3ccccc3nc21 | 77* | 91* | 63* | 23 | 81* | -288 | -6 | 13 | -1 | 4 | -6 | 52* | 6 | Apaf1 inh interf=>100
CCCNC1=C(C)C(=O)C2=C(C1=O)C(COC(N)=O)[C@]1(OC)C3NC3CN21 (stereo partly drawn) | 38 | 57* | 29 | -22 | 66* | 32 | -10 | -5 | -8 | -3 | -9 | nt | nt
COCCNC(=O)c1c(NC(=O)c2ccc(Br)o2)n(Cc2ccccc2)c2nc3ccccc3nc12 | 82* | 67* | 42 | -16 | 83* | -290 | 5 | 38 | 17 | 4 | 3 | 25 | -7
C[C@@H]1CN([C@@H](C)CO)C(=O)CCCn2nncc2CO[C@@H]1CN(C)C(=O)Oc1ccccc1 | nt | nt | nt | nt | nt | 7 | nt | nt | nt | nt | nt | nt | nt
COc1ccc(CCNC(=O)c2c(N)n(CCN3CCOCC3)c3nc4ccccc4nc23)cc1OC | 8 | 3 | -3 | 36 | 1 | -265 | nt | nt | nt | nt | nt | nt | nt
